Data published in ChEMBL document CHEMBL1629581, “Diverse cytomegalovirus UL27 mutations adapt to loss of viral UL97 kinase activity under maribavir” (Antimicrob Agents Chemother, 2009).
The source made the active and inactive calls. No cut-off for these calls is given here.

Legend:
Human betaherpesvirus 5 [1] = experiment: Ratio of EC50 for Human cytomegalovirus T2981 expressing UL27 kinase with W153R mutant gene to EC50 for Human cytomegalovirus T2211 expressing wild type UL27 gene; format: functional
Procedure, shortened: (§1)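 Each strain's maribavir EC50 comes from a 6-day SEAP yield reduction in human embryonic lung fibroblasts at MOI 0.01 to 0.02, fitted from supernatant chemiluminescence over at least 12 replicates on at least four dates. It is expressed relative to the EC50 of baseline strain T2211 assayed simultaneously on the same setup dates.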

Human betaherpesvirus 5 [2] = experiment: Ratio of EC50 for Human cytomegalovirus T3019 expressing UL27 kinase with 218delC mutant gene to EC50 for Human cytomegalovirus T2211 expressing wild type UL27 gene; format: functional; procedure, shortened: as §1
Human betaherpesvirus 5 [3] = experiment: Antiviral activity against 0.01 to 0.02 MOI of Human cytomegalovirus T2899 expressing wild type UL97 kinase with N289D, D298G, N300G, P307L,V310A, D351N, I367V mutant gene assessed as growth inhibition at day 6 by SEAP yield reduction assay relative to control; format: functional, organism-based
Human betaherpesvirus 5 [4] = experiment: Antiviral activity against Human cytomegalovirus clinical isolate C076 harboring UL97 V353A mutant gene with UL27 del 301 to 311 codon by SEAP yield reduction assay relative to wild type; format: functional
Human betaherpesvirus 5 [5] = experiment: Antiviral activity against Human cytomegalovirus T2981 expressing UL27 kinase with W153R mutant gene by SEAP yield reduction assay; format: functional, organism-based; conditions: Human betaherpesvirus 5, T2981
Procedure, shortened: (§2)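 Cell-free virus was put on 6-day-old human embryonic lung fibroblast monolayers at MOI 0.01 to 0.02 and cultured 6 days across a maribavir range (six wells per assay). Supernatant SEAP was read by chemiluminescent substrate, and EC50 was derived by curve fitting. Values are the mean and standard error of at least 12 replicates over at least four dates. T2211 was run alongside on every date.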

Human betaherpesvirus 5 [6] = experiment: Antiviral activity against Human cytomegalovirus T2211 expressing wild type UL27 kinase by SEAP yield reduction assay; format: functional, organism-based; conditions: Human betaherpesvirus 5, T2211; procedure, shortened: as §2
Human betaherpesvirus 5 [7] = experiment: Antiviral activity against Human cytomegalovirus T2890 expressing UL97 kinase with V353A mutant gene by SEAP yield reduction assay; format: functional, organism-based; conditions: Human betaherpesvirus 5, T2890; procedure, shortened: as §2
Human betaherpesvirus 5 [8] = experiment: Antiviral activity against Human cytomegalovirus T2898 expressing UL27 kinase with W362stop gene N289D, D298G, N300G, P307L, V310A, D351N, I367V mutant gene by SEAP yield reduction assay; format: functional, organism-based; conditions: Human betaherpesvirus 5, T2898; procedure, shortened: as §2
Human betaherpesvirus 5 [9] = experiment: Antiviral activity against Human cytomegalovirus T3037 expressing UL27 kinase with L426F mutant gene by SEAP yield reduction assay; format: functional, organism-based; conditions: Human betaherpesvirus 5, T3037; procedure, shortened: as §2
Human betaherpesvirus 5 [10] = experiment: Antiviral activity against Human cytomegalovirus clinical T2294 harboring UL97 T409 mutant gene with UL27 V353E mutant gene by SEAP yield reduction assay relative to wild type; format: functional
Human betaherpesvirus 5 [11] = experiment: Ratio of EC50 for Human cytomegalovirus T3037 expressing UL27 kinase with L426F mutant gene to EC50 for Human cytomegalovirus T2211 expressing wild type UL27 gene; format: functional; procedure, shortened: as §1
Human betaherpesvirus 5 [12] = experiment: Antiviral activity against 0.01 to 0.02 MOI of Human cytomegalovirus T2898 expressing UL27 kinase with W362stop gene N289D, D298G, N300G, P307L, V310A, D351N, I367V mutant gene assessed as growth inhibition at day 6 by SEAP yield reduction assay relative to control; format: functional, organism-based
Human betaherpesvirus 5 [13] = experiment: Ratio of EC50 for Human cytomegalovirus T2931 expressing UL27 kinase 301 to 311 deletion with frame shift mutation at 311 codon to EC50 for Human cytomegalovirus T2211 expressing wild type UL27 gene; format: functional; procedure, shortened: as §1
Human betaherpesvirus 5 [14] = experiment: Antiviral activity against Human cytomegalovirus T3053 expressing UL27 kinase with V353E mutant gene by SEAP yield reduction assay; format: functional, organism-based; conditions: Human betaherpesvirus 5, T3053; procedure, shortened: as §2
Human betaherpesvirus 5 [15] = experiment: Antiviral activity against Human cytomegalovirus clinical T2294 harboring UL97 T409 mutant gene with UL27 E22stop mutant gene by SEAP yield reduction assay relative to wild type; format: functional
Human betaherpesvirus 5 [16] = experiment: Antiviral activity against Human cytomegalovirus T2867 expressing UL27 kinase with A269T mutant gene by SEAP yield reduction assay; format: functional, organism-based; conditions: Human betaherpesvirus 5, T2867; procedure, shortened: as §2
Human betaherpesvirus 5 [17] = experiment: Ratio of EC50 for Human cytomegalovirus T3053 expressing UL27 kinase with V353E mutant gene to EC50 for Human cytomegalovirus T2211 expressing wild type UL27 gene; format: functional; procedure, shortened: as §1
Human betaherpesvirus 5 [18] = experiment: Ratio of EC50 for Human cytomegalovirus T2898 expressing UL27 kinase with W362stop gene N289D, D298G, N300G, P307L, V310A, D351N, I367V mutant gene to EC50 for Human cytomegalovirus T2211 expressing wild type UL27 gene; format: functional; procedure, shortened: as §1
Human betaherpesvirus 5 [19] = experiment: Antiviral activity against 0.01 to 0.02 MOI of Human cytomegalovirus T2266 harboring UL97 deletion of 537 through the end mutant gene assessed as growth inhibition at day 6 by SEAP yield reduction assay relative to control; format: functional, organism-based
Human betaherpesvirus 5 [20] = experiment: Antiviral activity against Human cytomegalovirus T2767 expressing UL27 kinase with L193Fmutant gene by SEAP yield reduction assay; format: functional, organism-based; conditions: Human betaherpesvirus 5, T2767; procedure, shortened: as §2
Human betaherpesvirus 5 [21] = experiment: Ratio of EC50 for Human cytomegalovirus T3020 expressing UL27 kinase with E22stop gene to EC50 for Human cytomegalovirus T2211 expressing wild type UL27 gene; format: functional; procedure, shortened: as §1
Human betaherpesvirus 5 [22] = experiment: Antiviral activity against 0.01 to 0.02 MOI of Human cytomegalovirus T2867 expressing UL27 kinase with A269T mutant gene assessed as growth inhibition at day 6 by SEAP yield reduction assay relative to control; format: functional, organism-based
Human betaherpesvirus 5 [23] = experiment: Ratio of EC50 for Human cytomegalovirus T2899 expressing wild type UL27 kinase with N289D, D298G, N300G, P307L,V310A, D351N, I367V mutant gene to EC50 for Human cytomegalovirus T2211 expressing wild type UL27 gene; format: functional; procedure, shortened: as §1
Human betaherpesvirus 5 [24] = experiment: Antiviral activity against 0.01 to 0.02 MOI of Human cytomegalovirus T2931 expressing UL27 kinase 301 to 311 deletion with frame shift mutation at 311 codon assessed as growth inhibition at day 6 by SEAP yield reduction assay relative to control; format: functional, organism-based
Human betaherpesvirus 5 [25] = experiment: Antiviral activity against Human cytomegalovirus clinical T2294 harboring UL97 T409M mutant gene with UL27 W153R mutant gene by SEAP yield reduction assay relative to wild type; format: functional
Human betaherpesvirus 5 [26] = experiment: Ratio of EC50 for Human cytomegalovirus T2867 expressing UL27 kinase with A269T mutant gene to EC50 for Human cytomegalovirus T2211 expressing wild type UL27 gene; format: functional; procedure, shortened: as §1
Human betaherpesvirus 5 [27] = experiment: Ratio of EC50 for Human cytomegalovirus T2890 expressing UL97 kinase with V353A mutant gene to EC50 for Human cytomegalovirus T2211 expressing wild type UL27 gene; format: functional; procedure, shortened: as §1
Human betaherpesvirus 5 [28] = experiment: Antiviral activity against Human cytomegalovirus T2931 expressing UL27 kinase 301 to 311 deletion with frame shift mutation at 311 codon by SEAP yield reduction assay; format: functional, organism-based; conditions: Human betaherpesvirus 5, T2931; procedure, shortened: as §2
Human betaherpesvirus 5 [29] = experiment: Ratio of EC50 for Human cytomegalovirus T2767 expressing UL27 kinase with L193Fmutant gene to EC50 for Human cytomegalovirus T2211 expressing wild type UL27 gene; format: functional; procedure, shortened: as §1
Human betaherpesvirus 5 [30] = experiment: Antiviral activity against Human cytomegalovirus T3019 expressing UL27 kinase with 218delC mutant gene by SEAP yield reduction assay; format: functional, organism-based; conditions: Human betaherpesvirus 5, T3019; procedure, shortened: as §2
Human betaherpesvirus 5 [31] = experiment: Antiviral activity against Human cytomegalovirus T3020 expressing UL27 kinase with E22stop gene by SEAP yield reduction assay; format: functional, organism-based; conditions: Human betaherpesvirus 5, T3020; procedure, shortened: as §2
Human betaherpesvirus 5 [32] = experiment: Antiviral activity against Human cytomegalovirus T2899 expressing wild type UL27 kinase with N289D, D298G, N300G, P307L,V310A, D351N, I367V mutant gene by SEAP yield reduction assay; format: functional, organism-based; conditions: Human betaherpesvirus 5, T2899; procedure, shortened: as §2

SMILES: CC(C)Nc1nc2cc(Cl)c(Cl)cc2n1[C@H]1O[C@@H](CO)[C@H](O)[C@@H]1O [MARIBAVIR]
- Ratio EC50 (Human betaherpesvirus 5 [1]): 1.7
- Ratio EC50 (Human betaherpesvirus 5 [2]): 2.5
- inhibition (Human betaherpesvirus 5 [3]): Active
- fold change (FC) (Human betaherpesvirus 5 [4]): 15
- EC50 (Human betaherpesvirus 5 [5]): 160 nM
- EC50 (Human betaherpesvirus 5 [6]): 95 nM
- EC50 (Human betaherpesvirus 5 [7]): 1480 nM
- EC50 (Human betaherpesvirus 5 [8]): 210 nM
- EC50 (Human betaherpesvirus 5 [9]): 210 nM
- fold change (FC) (Human betaherpesvirus 5 [10]): 15
- Ratio EC50 (Human betaherpesvirus 5 [11]): 2.2
- inhibition (Human betaherpesvirus 5 [12]): Active
- Ratio EC50 (Human betaherpesvirus 5 [13]): 3.1
- EC50 (Human betaherpesvirus 5 [14]): 200 nM
- fold change (FC) (Human betaherpesvirus 5 [15]): 15
- EC50 (Human betaherpesvirus 5 [16]): 190 nM
- Ratio EC50 (Human betaherpesvirus 5 [17]): 2.1
- Ratio EC50 (Human betaherpesvirus 5 [18]): 2.2
- inhibition (Human betaherpesvirus 5 [19]): Active
- EC50 (Human betaherpesvirus 5 [20]): 240 nM
- Ratio EC50 (Human betaherpesvirus 5 [21]): 2
- inhibition (Human betaherpesvirus 5 [22]): Active
- Ratio EC50 (Human betaherpesvirus 5 [23]): 0.9
- inhibition (Human betaherpesvirus 5 [24]): Active
- fold change (FC) (Human betaherpesvirus 5 [25]): 15
- Ratio EC50 (Human betaherpesvirus 5 [26]): 2
- Ratio EC50 (Human betaherpesvirus 5 [27]): 16
- EC50 (Human betaherpesvirus 5 [28]): 290 nM
- Ratio EC50 (Human betaherpesvirus 5 [29]): 2.6
- EC50 (Human betaherpesvirus 5 [30]): 230 nM
- EC50 (Human betaherpesvirus 5 [31]): 190 nM
- EC50 (Human betaherpesvirus 5 [32]): 84 nM
